{"source": "paper PMC4517987", "about": "(Bioorganic & medicinal chemistry, 2015)", "key": {"[1]": {"test_system": "intraerythrocytic P. falciparum 3D7", "conditions": "cited from earlier work"}, "[2]": {"test_system": "HepG2 cells", "conditions": "HepG2 vs P. falciparum; cited from earlier work"}, "[3]": {"test_system": "HepG2 cells", "test": "Cytotoxicity against HepG2 cells, lactate dehydrogenase", "format": "cell-based, human", "conditions": "GI50 mammalian cell (HepG2)/IC50 P. falciparum (3D7)"}, "[4]": {"test_system": "late (>90% stage IV/V) gametocytes of P. falciparum (NF54-Mal8p1.16-GFP-Luc)", "test": "Gametocytocidal luciferase reporter assay, late gametocytes", "format": "cell-based, Plasmodium falciparum", "conditions": "5 µM, 48 h, inhibition of luciferase readout", "outline": "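Gametocytes induced from synchronized asexual cultures in the NF54-Mal8p1.16-GFP-Luc line: glucose-free medium under hypoxia, with daily changes, and 50 mM N-acetyl glucosamine on days 1–4 to remove asexual forms. Assays set up on day 10 in triplicate at 2% gametocytemia and 2% hematocrit, 48 h, 37 °C, hypoxic. Luciferin added to lysates at room temperature and luminescence read with 10 s integration; % inhibition derived.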"}, "[5]": {"test_system": "β-hematin formation", "test": "NP-40 mediated β-hematin formation assay", "format": "biochemical"}, "[6]": {"test_system": "intraerythrocytic P. falciparum parasites", "test": "Flow cytometric analysis of nuclear content and parasitemia", "format": "cell-based, Plasmodium falciparum", "conditions": "1 × IC90, continuous treatment for 96 h", "outline": "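Intraerythrocytic parasites (2% parasitemia, 2% hematocrit) treated in duplicate, with untreated (DMSO) controls. Samples taken at 24, 48, 72 and 96 h. Nuclear content (1 N rings/early trophozoites, 2 N trophozoites, >2 N schizonts) and parasitemia measured from SYBR Green I fluorescence by flow cytometry in the FITC channel (488 nm excitation; 502 nm long-pass and 530 nm band-pass emission).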"}, "[7]": {"test_system": "Plasmodium yoelii", "conditions": "murine model of Plasmodium yoelii; ref unpublished observations; cited from earlier work"}}, "note": "pIC50: −log10 of the molar value. Structures can show the parent of a compound that is named as a salt.", "data": [{"molecule": "CCNC(=O)NCCCNCCCCCCNCCCNC(=O)NCC", "note": "[Compound 54]", "values": [{"measurement": "P. falciparum IC50 (previously reported analogues)", "setting": "[1]", "value": "inactive"}]}, {"molecule": "CCCNC(=O)NCCCNCCCCCCNCCCNC(=O)NCCC", "note": "[Compound 53]", "values": [{"measurement": "P. falciparum IC50 (previously reported analogues)", "setting": "[1]", "value": "inactive"}]}, {"molecule": "O=C(NCCCNCCCCCCCNCCCNC(=O)NC(c1ccccc1)c1ccccc1)NC(c1ccccc1)c1ccccc1", "note": "[Compound 29]", "values": [{"measurement": "Selectivity (SI) compared to HepG2 cells (previously reported analogues)", "setting": "[2]", "value": "> 1000"}]}, {"molecule": "S=C(NCCCNCCCCCNCCCNC(=S)NCC(c1ccccc1)c1ccccc1)NCC(c1ccccc1)c1ccccc1", "note": "[Compound 10, 1,13-Bis-{3-[1-(2′,2′-diphenylethyl)thiourea]}-4,10-diazatridecane dihydrochloride]", "values": [{"measurement": "Selectivity index (SI)", "setting": "[3]", "value": "> 1000"}]}, {"molecule": "S=C(NCCCNCCCCCNCCCNC(=S)NCCC(c1ccccc1)c1ccccc1)NCCC(c1ccccc1)c1ccccc1", "note": "[Compound 11, 1,13-Bis-{3-[1-(3′,3′-diphenylpropyl)thiourea]}-4,10-diazatridecane dihydrochloride]", "values": [{"measurement": "Gametocytocidal activity, late-stage gametocytes", "setting": "[4]", "value": "fully inhibitory"}]}, {"molecule": "O=C(NCCCNCCCCCNCCCNC(=O)NCCC(c1ccccc1)c1ccccc1)NCCC(c1ccccc1)c1ccccc1", "note": "[Compound 16, 1,13-Bis-{3-[1-(3′,3′-diphenylpropyl)urea]}-4,10-diazatridecane dihydrochloride]", "values": [{"measurement": "pIC50", "setting": "[5]; read-out: β-hematin formation inhibition IC50, NP-40 mediated, n = 3", "value": "< 3.40"}, {"measurement": "Time to complete cessation of parasite proliferation", "setting": "[6]", "value": "≤ 24", "unit": "h"}]}, {"molecule": "O=C(NCCCNCCCCCNCCCNC(=O)NCC(c1ccccc1)c1ccccc1)NCC(c1ccccc1)c1ccccc1", "note": "[Compound 15, 1,13-Bis-{3-[1-(2′,2′-diphenylethyl)urea]}-4,10-diazat-ridecane dihydrochloride]", "values": [{"measurement": "Time to complete cessation of parasite proliferation", "setting": "[6]", "value": "≤ 24", "unit": "h"}]}, {"molecule": "S=C(NCCCNCCCCCCNCCCNC(=S)NCc1ccccc1)NCc1ccccc1", "note": "[Compound 28]", "values": [{"measurement": "Selectivity (SI) compared to HepG2 cells (previously reported analogues)", "setting": "[2]", "value": "> 1000"}]}, {"molecule": "O=C(NCCCNCCCCCNCCCNC(=O)NCc1ccccc1)NCc1ccccc1", "note": "[Compound 13, 1,13-Bis-{3-[1-(benzyl)urea]}-4,10-diazatridecane dihydrochloride]", "values": [{"measurement": "β-hematin formation inhibition, concentration without activity", "setting": "[5]; no activity even at 1 mM", "value": "> 1", "unit": "mM"}]}, {"molecule": "C(CCCNCCCNCC1CCCCCC1)CCCNCCCNCC1CCCCCC1", "note": "[Compound 5]", "values": [{"measurement": "Reduction of parasitemia and extension of life span", "setting": "[7]", "value": "as effective as pyrimethamine at reducing parasitemia and extending life span"}]}, {"molecule": "S=C(NCCCNCCCCCNCCCNC(=S)NC(c1ccccc1)c1ccccc1)NC(c1ccccc1)c1ccccc1", "note": "[Compound 9, 1,13-Bis-{3-[1-(1’,1’-diphenylmethyl)thiourea]}-4,10-diazatridecane dihydrochloride]", "values": [{"measurement": "Gametocytocidal activity, late-stage gametocytes", "setting": "[4]", "value": "fully inhibitory"}]}]}
